Results on 59 compounds are retold here after ChEMBL document CHEMBL3102843, “Synthesis and antifungal activity of substituted 2,4,6-pyrimidinetrione carbaldehyde hydrazones” (Bioorg Med Chem, 2014).

≈ marks a conversion by molar mass, not a printed value. Calls of active or inactive are those of the source. Unless noted, the rule behind the calls is not given here.

Experiment [1] deals with Nakaseomyces glabratus. The experiment is described as follows: Antifungal activity against Candida glabrata ATCC 48435 at 125 ug/ml after 48 to 72 hrs by broth microdilution method. Format: functional, organism-based. The method, boiled down:
(§1)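 Broth microdilution per NCCLS. Inocula come from 5–7 colonies on YM agar, suspended in sterile water and adjusted to 0.5 McFarland at 530 nm (stock 1×10⁶–5×10⁶ cells/mL), then diluted 1:50 in HEPES-buffered RPMI 1640. Compounds in DMSO (final ≤1%) are added as a 10-fold dilution into the suspension. Plates run 48–72 h at 35 °C, humid. Growth is scored visually; the endpoint is ≥80% reduction versus drug-free wells.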

The subject of experiment [2] is Candida albicans. The experiment is described as follows: Antifungal activity against Candida albicans ATCC 10231 at 125 ug/ml after 48 to 72 hrs by broth microdilution method. It counts as functional, organism-based. The method, boiled down: as §1
Experiment [3] has as its system Nakaseomyces glabratus. The experiment is described as follows: Antifungal activity against Candida glabrata ATCC 48435 after 48 to 72 hrs by broth microdilution method. It counts as functional. The method, boiled down:
(§2)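 Broth microdilution per NCCLS. Organisms were subcultured on Sabouraud agar. Inoculum was 5–7 colonies from YM agar in sterile water, adjusted to 0.5 McFarland at 530 nm (1–5×10⁶ cells/mL stock), held 30 min at RT, then diluted 1:50 in HEPES-buffered RPMI 1640. DMSO stocks were twofold-diluted, with final DMSO ≤1%. Plates ran 48–72 h at 35 °C, humid. MIC is the lowest concentration giving ≥80% growth reduction vs drug-free wells, scored visually. Fluconazole or amphotericin B ran as drug control.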

Experiment [4] concerns Candida albicans. The experiment is described as follows: Antifungal activity against Candida albicans ATCC 10231 at 62 ug/ml after 48 to 72 hrs by broth microdilution method. Format: functional.
Experiment [5] concerns Candida albicans. The experiment is described as follows: Antifungal activity against Candida albicans ATCC 10231 after 48 to 72 hrs by broth microdilution method. Format: functional. A digest of the protocol:
as §2

As for `O=C1NC(=O)C(C2CCCCC2)C(=O)N1`, the result in experiment [1] and in experiment [2] was inactive.

As for `COc1ccc(C(=O)C2C(=O)NC(=O)NC2=O)cc1`, the result in experiment [1] and in experiment [2] was inactive.

In the case of `CN1C(=O)C(/C=N/NC(=O)c2ccc([N+](=O)[O-])cc2)C(=O)N(C)C1=O`, the MIC80 was found to be 125 µg/mL (≈ 360 µM) in experiment [3] and 62 µg/mL (≈ 179 µM) in experiment [5]. Further, in experiment [4], the inhibition at 62 µg/mL was below 50%.

On to `O=C1NC(=O)C(CC2CCC(O)CC2)C(=O)N1` (stereo unspecified), for which the result in experiment [1] and in experiment [2] was inactive.

As to `COc1ccc(C(=O)N/N=C/C2C(=O)N(C)C(=O)N(C)C2=O)cc1`, the MIC80 in experiment [3] was 31 µg/mL (≈ 93.3 µM); in experiment [5] it was 62 µg/mL (≈ 187 µM). Besides, the inhibition at 62 µg/mL in experiment [4] is below 50%.

Turning to `O=C1NC(=O)C(C(=O)c2ccccc2)C(=O)N1`, the result in experiment [1] and in experiment [2] was inactive.

Take `CN1C(=O)C(C(=O)c2ccc(O)cc2)C(=O)N(C)C1=O`: the outcome in experiment [1] and in experiment [2] was inactive.

Take `O=C1NC(=O)C(CCCC2CCCCC2)C(=O)N1`: the outcome in experiment [1] and in experiment [2] was inactive.

Turning to `CN/N=C/C1C(=O)N(C)C(=O)N(C)C1=O`, the results for the MIC80 in experiment [3] and in experiment [5] were 125 µg/mL (≈ 589 µM) and 62 µg/mL (≈ 292 µM), respectively. In experiment [4], this compound gave an inhibition at 62 µg/mL below 50%.

In the case of `O=C1NC(=O)C(C(=O)c2cc([N+](=O)[O-])cc([N+](=O)[O-])c2)C(=O)N1`, the result in experiment [1] and in experiment [2] was inactive.

As to `CN1C(=O)C(C(=O)c2cc([N+](=O)[O-])cc([N+](=O)[O-])c2)C(=O)N(C)C1=O`, the result in experiment [1] and in experiment [2] was inactive.

For `O=C1NC(=O)C(Cc2ccccc2)(Cc2ccccc2)C(=O)N1`, the outcome in experiment [1] and in experiment [2] was inactive.

In the case of `O=C1NC(=O)N(c2ccccc2)C(=O)C1CC1CCC(O)CC1` (stereo unspecified), the outcome in experiment [1] and in experiment [2] was inactive.

Turning to `CN1C(=O)C(C(=O)c2ccc([N+](=O)[O-])cc2)C(=O)N(C)C1=O`, the result in experiment [1] and in experiment [2] was inactive.

On to `CC(C)C1C(=O)NC(=O)N(c2ccccc2)C1=O` (stereo unspecified), for which the result in experiment [1] and in experiment [2] was inactive.

With `CN1C(=O)C(C(=O)c2cccnc2)C(=O)N(C)C1=O`, the result in experiment [1] and in experiment [2] was inactive.

Turning to `CN(C)c1ccc(CC2(CCCc3ccccc3)C(=O)NC(=O)NC2=O)cc1`, the result in experiment [1] and in experiment [2] was inactive.

With `CCCCN1C(=O)NC(=O)C(C(=O)c2ccc(OC)cc2)C1=O` (stereo unspecified), the outcome in experiment [1] and in experiment [2] was inactive.

For `O=C1NC(=O)C(C(=O)c2ccc([N+](=O)[O-])cc2)C(=O)N1`, the result in experiment [1] and in experiment [2] was inactive.

Consider `CN1C(=O)C(C(=O)c2ccccc2)C(=O)N(C)C1=O`, for which the result in experiment [1] and in experiment [2] was inactive.

With `O=CC1C(=O)NC(=O)NC1=O`, the result in experiment [1] and in experiment [2] was inactive.

Take `CCCCCCCC1C(=O)NC(=O)NC1=O`: the outcome in experiment [1] and in experiment [2] was inactive.

For `CN1C(=O)C(C(=O)c2cccc([N+](=O)[O-])c2)C(=O)N(C)C1=O`, the outcome in experiment [1] and in experiment [2] was inactive.

Take `O=C1NC(=O)C(C(=O)c2ccc(O)cc2)C(=O)N1`: the outcome in experiment [1] and in experiment [2] was inactive.

For `CN1C(=O)C(CCCc2ccccc2)C(=O)N(C)C1=O`, the result in experiment [1] and in experiment [2] was inactive.

In the case of `O=C1NC(=O)C(Cc2ccc(O)cc2)C(=O)N1`, the outcome in experiment [1] and in experiment [2] was inactive.

As for `C/C(=N\N)C1C(=O)N(C)C(=O)N(C)C1=O`, the MIC80 entry in experiment [3] and in experiment [5] was “inactive” throughout.

Regarding `C/C(=N\c1ccc(O)cc1)C1C(=O)NC(=O)NC1=O`, the MIC80 result in experiment [3] and in experiment [5] was “inactive” each time.

On to `CN1C(=O)C(/C=N/C2N=NN=N2)C(=O)N(C)C1=O`, for which the MIC80 entry in experiment [3] and in experiment [5] was “inactive” throughout.

Regarding `O=C1NC(=O)C(=Cc2ccoc2)C(=O)N1`, the MIC80 entry in experiment [3] and in experiment [5] was “inactive” in each case.

`C/C(=N\NS(=O)(=O)c1ccc(C)cc1)C1C(=O)NC(=O)NC1=O`: the MIC80 result in experiment [3] and in experiment [5] was “inactive” in each case.

Take `C/C(=N\Nc1ccc([N+](=O)[O-])cc1[N+](=O)[O-])C1C(=O)NC(=O)NC1=O`: the MIC80 entry in experiment [3] and in experiment [5] was “inactive” in each case.

`O=C1NC(=O)C(=Cc2ccccc2)C(=O)N1`: the MIC80 entry in experiment [3] and in experiment [5] was “inactive” in each case.

Consider `COC(=O)N/N=C(\c1ccc([N+](=O)[O-])cc1)C1C(=O)NC(=O)NC1=O`, for which the MIC80 entry in experiment [3] and in experiment [5] was “inactive” each time.

On to `COc1ccc(C=C2C(=O)N(C)C(=O)N(C)C2=O)c(OC)c1OC`, for which the MIC80 result in experiment [3] and in experiment [5] was “inactive” each time.

On to `O=C1NC(=O)C(/C=N/Nc2ccccc2)C(=O)N1`, for which the MIC80 was found to be 2 µg/mL (≈ 8.12 µM) in experiment [3] and 4 µg/mL (≈ 16.2 µM) in experiment [5].

Consider `CN/N=C(\C)C1C(=O)N(C)C(=O)N(C)C1=O`, for which the MIC80 result in experiment [3] and in experiment [5] was “inactive” each time.

With `CN1C(=O)NC(=O)C(C=O)C1=O` (stereo unspecified), the outcome in experiment [1] and in experiment [2] was inactive.

On to `CN1C(=O)C(/C=N/c2cccc(O)c2)C(=O)N(C)C1=O`, for which the MIC80 entry in experiment [3] and in experiment [5] was “inactive” each time.

Consider `COc1cc(OC)c(C=C2C(=O)N(C)C(=O)N(C)C2=O)c(OC)c1`, for which the MIC80 result in experiment [3] and in experiment [5] was “inactive” in each case.

Consider `CN1C(=O)NC(=O)C(C(=O)c2ccccc2)C1=O` (stereo unspecified), for which the result in experiment [1] and in experiment [2] was inactive.

Take `O=C1NC(=O)C(=Cc2cccc3ccccc23)C(=O)N1`: the MIC80 entry in experiment [3] is “inactive”. In experiment [5], this compound came in with an MIC80 of 125 µg/mL (≈ 469 µM).

For `O=C1NC(=O)N(c2ccccc2)C(=O)C1C(=O)c1ccc(O)cc1` (stereo unspecified), the result in experiment [1] and in experiment [2] was inactive.

On to `COc1ccc(/N=C/C2C(=O)N(C)C(=O)N(C)C2=O)cc1`, for which the MIC80 entry in experiment [3] and in experiment [5] was “inactive” each time.

On to `CCCCN1C(=O)NC(=O)C(C(=O)c2ccc(O)cc2)C1=O` (stereo unspecified), for which the result in experiment [1] and in experiment [2] was inactive.

Consider `COc1ccc(/N=C(\C)C2C(=O)N(C)C(=O)N(C)C2=O)cc1`, for which the MIC80 result in experiment [3] and in experiment [5] was “inactive” in each case.

The compound `O=C1NC(=O)C(C(=NNc2ccc(C(=O)O)cc2)C2C(=O)NC(=O)NC2=O)C(=O)N1` returned an MIC80 in experiment [3] of 125 µg/mL (≈ 300 µM). Also, the MIC80 result in experiment [5] was “inactive”.

For the compound `O=C1NC(=O)C(Cc2ccc3ccccc3c2)C(=O)N1`, the outcome in experiment [1] and in experiment [2] was inactive.

As for `O=C1NC(=O)C(C(=O)c2cccc([N+](=O)[O-])c2)C(=O)N1`, the outcome in experiment [1] and in experiment [2] was inactive.

For the compound `C/C(=N\c1ccncc1)C1C(=O)NC(=O)NC1=O`, the MIC80 result in experiment [3] and in experiment [5] was “inactive” each time.

As to `CN(C)c1ccc(CC2(Cc3ccc(N(C)C)cc3)C(=O)NC(=O)NC2=O)cc1`, the outcome in experiment [1] and in experiment [2] was inactive.

Regarding `CC(=O)C1C(=O)NC(=O)NC1=O`, the outcome in experiment [1] and in experiment [2] was inactive.

On to `C/C(=N\NC(=O)c1ccc([N+](=O)[O-])cc1)C1C(=O)N(C)C(=O)N(C)C1=O`, for which the MIC80 result in experiment [3] and in experiment [5] was “inactive” throughout.

`O=C1NC(=O)C(CCCc2ccccc2)C(=O)N1`: the outcome in experiment [1] and in experiment [2] was inactive.

Turning to `C/C(=N\Nc1ccccc1)C1C(=O)NC(=O)NC1=O`, the MIC80 in experiment [3] and in experiment [5] was 2 µg/mL (≈ 7.68 µM) throughout.

Regarding `COC(=O)N/N=C(\C)C1C(=O)N(C)C(=O)N(C)C1=O`, the MIC80 result in experiment [3] and in experiment [5] was “inactive” in each case.

As for `CC(=O)C1C(=O)NC(=O)N(c2ccccc2)C1=O` (stereo unspecified), the result in experiment [1] and in experiment [2] was inactive.

As for `O=C1NC(=O)N(c2ccccc2)C(=O)/C1=C\c1ccc(O)cc1`, the MIC80 result in experiment [3] and in experiment [5] was “inactive” throughout.

For the compound `COc1ccc(C(=O)C2C(=O)N(C)C(=O)N(C)C2=O)cc1`, the result in experiment [1] and in experiment [2] was inactive.
